Results on two compounds are retold here after ChEMBL document CHEMBL1150692, “Isolation and synthesis of a new bioactive ellagic acid derivative from Combretum yunnanensis” (J Nat Prod, 2003).

One data set deals with Mus musculus. Briefly: Toxicity in mouse at 100 mg/kg, ip. The following applies: in vivo. In kind it is organism-based. On the set-up: dose 100 mg/kg, route intraperitoneal.
The next data set has as its system B16. The experiment in a line: Cytotoxicity against mouse B16 cells after 3 days by MTT assay. The settings on record: B16, 72 h. In kind it is functional, cell-based. The method, boiled down: (§1)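 Incubated with sample at 37 °C for 3 or 4 days; viable cell number then estimated by MTT colorimetric assay.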
For orientation: Formazan colour is commonly taken as a measure of viable cells.

In data set [1] the test system is K562. The experiment in a line: Cytotoxicity against adriamycin-resistant human K562 cells after 3 days by MTT assay. In kind it is functional, cell-based. The following applies: K562, 72 h. The method, boiled down: as §1
In data set [2] the test system is K562. Briefly: Cytotoxicity against human K562 cells after 3 days by MTT assay. The settings on record: K562, 72 h. Format: functional, cell-based. The method, boiled down: as §1
The next data set has as its system HeLa. The experiment in a line: Cytotoxicity against human HeLa cells after 3 days by MTT assay. Format: functional, cell-based. The following applies: 72 h. The method, boiled down: as §1
The next data set has as its target Protease (Human immunodeficiency virus 1, UniProt Q9YQ12). The experiment in a line: Inhibition of HIV1 protease.
In a further data set the test system is KB. The experiment in a line: Cytotoxicity against human KB cells after 3 days by MTT assay. In kind it is functional, cell-based. The following applies: 72 h. The method, boiled down: as §1
The subject of data set [3] is P388. Briefly: Cytotoxicity against adriamycin-resistant mouse P388 cells after 3 days by MTT assay. In kind it is functional, cell-based. The following applies: P388, 72 h. Summed up:
as §1

Data set [4] concerns P388. Briefly: Cytotoxicity against mouse P388 cells after 3 days by MTT assay. The settings on record: P388, 72 h. In kind it is functional, cell-based. The method, boiled down:
as §1

≈ marks a conversion by molar mass, not a printed value.

By IC50 is commonly meant the midpoint of a concentration-inhibition curve. Lower therefore signals inhibition by little substance.

Sequence of Protease (Q9YQ12 whole entry): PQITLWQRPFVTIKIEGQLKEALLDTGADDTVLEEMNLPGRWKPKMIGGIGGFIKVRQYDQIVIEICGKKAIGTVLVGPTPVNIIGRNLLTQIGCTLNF

Turning to `CC(=O)O[C@@H]1[C@@H](O)[C@@H](O)[C@H](Oc2cc3c(=O)oc4c(O)c(O)cc5c(=O)oc(c2O)c3c45)O[C@H]1C`, the Activity result in the data set on Mus musculus is on record as “Non-toxic”. Besides, the IC50 is 52 µg/mL (≈ 106 µM) with B16; 56 µg/mL (≈ 114 µM) with K562 [1]; 80 µg/mL (≈ 163 µM) in the data set with K562 [2]; 76 µg/mL (≈ 155 µM) with HeLa; 22.4 µM at Protease; 61 µg/mL (≈ 124 µM) in the data set with KB. Moreover, the results for the IC50 with P388 [3] and with P388 [4] were 19 µg/mL (≈ 38.7 µM) and 52 µg/mL (≈ 106 µM), respectively.

In the case of `C[C@@H]1O[C@@H](Oc2cc3c(=O)oc4c(O)c(O)cc5c(=O)oc(c2O)c3c45)[C@H](O)[C@H](O)[C@H]1O` [ESCHWEILENOL C], the concentration for half-maximal inhibition (IC50) with B16 is 88 µg/mL (≈ 196 µM); in the data set with K562 [1] it was 67 µg/mL (≈ 149 µM); in the data set on K562 [2] it was 82 µg/mL (≈ 183 µM); in the data set with HeLa, 86.5 µg/mL (≈ 193 µM); against Protease it was 10.7 µM; in the data set with KB, 98 µg/mL (≈ 219 µM). The IC50 in the data set on P388 [3] was 53 µg/mL (≈ 118 µM); in the data set with P388 [4], 62 µg/mL (≈ 138 µM).
